{
  "source": "ChEMBL document CHEMBL1142073",
  "about": "“Synergistic activity of R207910 combined with pyrazinamide against murine tuberculosis” (2007)",
  "key": {"[1]": {"system": "Mycobacterium tuberculosis", "assay": "Reduction of bacterial counts in Mycobacterium tuberculosis H37Rv infected Swiss mouse lung at 25 mg/kg, po for 5 days/week after 2 months", "format": "functional", "procedure,_shortened": "(§1)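 Female 4-week-old Swiss mice were infected in the tail vein with about 2 10 6 CFU of H37Rv, grown in Dubos broth for 7 days at 37 C. Gavage started 2 weeks post-infection, 5 days/week, with rifampin given 1 h before other drugs. Lung homogenates were plated for CFU; some groups had both lungs cultured undiluted. Mann-Whitney U test.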"}, "[2]": {"system": "Mycobacterium tuberculosis", "assay": "Reduction of bacterial counts in Mycobacterium tuberculosis H37Rv infected Swiss mouse lung at 25 mg/kg, po for 5 days/week after 1 month", "format": "functional", "procedure,_shortened": "as §1"}, "[3]": {"system": "Mycobacterium tuberculosis", "assay": "Reduction of lung lesions in Mycobacterium tuberculosis H37Rv infected Swiss mouse at 25 mg/kg, po for 5 days/week after 2 months", "format": "functional, organism-based", "set-up": "dose 25 mg/kg"}, "[4]": {"system": "Mycobacterium tuberculosis", "assay": "Reduction of bacterial counts in Mycobacterium tuberculosis H37Rv infected Swiss mouse lung at 150 mg/kg, po for 5 days/week after 2 months", "format": "functional", "procedure,_shortened": "as §1"}, "[5]": {"system": "Mycobacterium tuberculosis", "assay": "Reduction of lung lesions in Mycobacterium tuberculosis H37Rv infected Swiss mouse at 150 mg/kg, po for 5 days/week after 2 months", "format": "functional, organism-based", "set-up": "dose 150 mg/kg"}, "[6]": {"system": "Mycobacterium tuberculosis", "assay": "Reduction of bacterial counts in Mycobacterium tuberculosis H37Rv infected Swiss mouse lung at 150 mg/kg, po for 5 days/week after 1 month", "format": "functional", "procedure,_shortened": "as §1"}, "[7]": {"system": "Mycobacterium tuberculosis", "assay": "Reduction of lung lesions in Mycobacterium tuberculosis H37Rv infected Swiss mouse at 25 mg/kg, po for 5 days/week after 1 month", "format": "functional, organism-based", "set-up": "dose 25 mg/kg"}, "[8]": {"system": "Mycobacterium tuberculosis", "assay": "Reduction of bacterial counts in Mycobacterium tuberculosis H37Rv infected Swiss mouse lung at 100 mg/kg, po for 5 days/week after 2 months", "format": "functional", "procedure,_shortened": "as §1"}, "[9]": {"system": "Mycobacterium tuberculosis", "assay": "Reduction of bacterial counts in Mycobacterium tuberculosis H37Rv infected Swiss mouse lung at 100 mg/kg, po for 5 days/week after 1 month", "format": "functional", "procedure,_shortened": "as §1"}, "[10]": {"system": "Mycobacterium tuberculosis", "assay": "Reduction of lung lesions in Mycobacterium tuberculosis H37Rv infected Swiss mouse at 100 mg/kg, po for 5 days/week after 2 months", "format": "functional, organism-based", "set-up": "dose 100 mg/kg"}, "[11]": {"system": "Mycobacterium tuberculosis", "assay": "Reduction of bacterial counts in Mycobacterium tuberculosis H37Rv infected Swiss mouse lung at 10 mg/kg, po for 5 days/week after 1 month", "format": "functional", "procedure,_shortened": "as §1"}, "[12]": {"system": "Mycobacterium tuberculosis", "assay": "Reduction of bacterial counts in Mycobacterium tuberculosis H37Rv infected Swiss mouse lung at 10 mg/kg, po for 5 days/week after 2 months", "format": "functional", "procedure,_shortened": "as §1"}, "[13]": {"system": "Mycobacterium tuberculosis", "assay": "Reduction of lung lesions in Mycobacterium tuberculosis H37Rv infected Swiss mouse at 10 mg/kg, po for 5 days/week after 2 months", "format": "functional, organism-based", "set-up": "dose 10 mg/kg"}},
  "note": "Activity calls are given as the source filed them. No cut-off for these calls is given here.",
  "data": [
    {"smiles": "NNC(=O)c1ccncc1", "note": "[ISONIAZID]", "values": [
      {"measurement": "Log10 cfu", "setting": "[1]", "result": 4.7},
      {"measurement": "Log10 cfu", "setting": "[2]", "result": 4.9},
      {"measurement": "Activity", "setting": "[3]", "result": "Active"}
    ]},
    {"smiles": "NC(=O)c1cnccn1", "note": "[PYRAZINAMIDE]", "values": [
      {"measurement": "Log10 cfu", "setting": "[4]", "result": 6.4},
      {"measurement": "Activity", "setting": "[5]", "result": "inactive"},
      {"measurement": "Log10 cfu", "setting": "[6]", "result": 6.2}
    ]},
    {"smiles": "COc1nc2ccc(Br)cc2cc1[C@@H](c1ccccc1)[C@@](O)(CCN(C)C)c1cccc2ccccc12", "note": "[BEDAQUILINE]", "values": [
      {"measurement": "Log10 cfu", "setting": "[1]", "result": 2.3},
      {"measurement": "Log10 cfu", "setting": "[2]", "result": 4.1},
      {"measurement": "Activity", "setting": "[3]", "result": "Active"},
      {"measurement": "Activity", "setting": "[7]", "result": "Active"}
    ]},
    {"smiles": "COc1c(N2C[C@@H]3CCCN[C@@H]3C2)c(F)cc2c(=O)c(C(=O)O)cn(C3CC3)c12", "note": "[MOXIFLOXACIN]", "values": [
      {"measurement": "Log10 cfu", "setting": "[8]", "result": 4.3},
      {"measurement": "Log10 cfu", "setting": "[9]", "result": 5.5},
      {"measurement": "Activity", "setting": "[10]", "result": "Active"}
    ]},
    {"smiles": "CO[C@H]1/C=C/O[C@@]2(C)Oc3c(C)c(O)c4c(O)c(c(/C=N/N5CCN(C)CC5)c(O)c4c3C2=O)NC(=O)/C(C)=C\\C=C\\[C@H](C)[C@H](O)[C@@H](C)[C@@H](O)[C@@H](C)[C@H](OC(C)=O)[C@@H]1C", "note": "[RIFAMPIN]", "values": [
      {"measurement": "Log10 cfu", "setting": "[11]", "result": 6},
      {"measurement": "Log10 cfu", "setting": "[12]", "result": 4.1},
      {"measurement": "Activity", "setting": "[13]", "result": "Active"}
    ]}
  ]
}
